KCNQ1 pot – potentiates or activates the human KCNQ1 potassium channel; CHO-K1 KCNQ1, thallium flux FluxOR fluorescence; stronger effect = higher value; B-score at 10 µM; 310,000 compounds, 0.35% hits; AID 2648;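 active = fluorescence ratio B-score, a plate-corrected score, at least three library SD, with initial intensity B-score within 5 SD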
Target sequence (P51787 whole entry, looked up): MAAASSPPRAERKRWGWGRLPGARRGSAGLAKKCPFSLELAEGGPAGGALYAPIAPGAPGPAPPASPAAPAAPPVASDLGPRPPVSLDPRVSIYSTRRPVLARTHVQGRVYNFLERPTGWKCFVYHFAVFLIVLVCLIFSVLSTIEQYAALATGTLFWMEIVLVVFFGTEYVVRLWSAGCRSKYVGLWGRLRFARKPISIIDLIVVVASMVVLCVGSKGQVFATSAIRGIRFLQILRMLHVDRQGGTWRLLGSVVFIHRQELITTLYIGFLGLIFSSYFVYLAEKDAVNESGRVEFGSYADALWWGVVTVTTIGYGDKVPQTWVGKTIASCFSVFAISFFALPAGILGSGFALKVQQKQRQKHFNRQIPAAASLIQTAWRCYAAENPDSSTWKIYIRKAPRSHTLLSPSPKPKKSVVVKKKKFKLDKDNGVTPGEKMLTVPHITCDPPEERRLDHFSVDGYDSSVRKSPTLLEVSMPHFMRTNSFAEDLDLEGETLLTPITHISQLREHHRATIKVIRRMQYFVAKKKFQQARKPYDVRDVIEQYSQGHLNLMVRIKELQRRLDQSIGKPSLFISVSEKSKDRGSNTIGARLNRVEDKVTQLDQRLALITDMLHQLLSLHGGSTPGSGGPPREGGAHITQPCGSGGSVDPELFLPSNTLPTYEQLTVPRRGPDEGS
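System: CHO-K1 cells stably expressing KCNQ1 / Medium: assay buffer for compound exposure, DMSO matched across wells / Reagent: thallium- and potassium-containing depolarizing buffer / Compound: one concentration, matched DMSO / Incubation: 20 min compound pretreatment at room temperature / Measured by: kinetic FluxOR fluorescence, 10 s baseline plus 110 s post-stimulus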
KCC2 mod – KCC2 (human) Cl- transport modulation | AID 1456 | Q9H2X9 | KCC2 cells, thallium flux FluoZin-2 fluorescence | B-score of Tl+ flux slope (higher = more flux/activation; lower = inhibition) at 10 µM | 190,000 compounds, 2.2% hits;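 active = thallium flux slope and its plate-corrected score both differing from the plate sample mean at a set confidence after two filtering rounds, in either direction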;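 note: slope of fluorescence scaled to starting intensity during 10 to 20 s after thallium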
KCNQ1 inh – blocks the human KCNQ1 potassium channel; P51787; CHO-K1 KCNQ1, FluxOR thallium flux fluorescence; stronger effect = higher value; B-score at 10 µM; 310,000 compounds, 1.3% hits;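 active = compounds whose thallium flux B-score, printed positive for inhibition, exceeds three library SD while starting fluorescence stays within three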;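 note: channel opened by potassium depolarization with thallium stimulus after 20 min compound exposure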
KCNK9 block – inhibitors of human KCNK9 two-pore domain potassium channel; HEK293 KCNK9, FluxOR thallium flux fluorescence; stronger effect = lower value; B-score at 10 µM; 310,000 compounds, 1.2% hits; AID 488922;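 active = ratio B-score over 3 SD below the library mean, with starting fluorescence within 5 SD of its mean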;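 note: negative B-score means less thallium flux so channel inhibition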
hERG rescue – compounds protecting human hERG from proarrhythmic drug block; CHO-hERG, FluxOR thallium flux, dofetilide IC70 present; activation (rescue from dofetilide block), less the hit threshold, % at 10 µM; 310,000 compounds, 0.51% hits; AID 1511;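 active = activation above the mean of controls blocked by dofetilide plus 5 SD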;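 note: thallium influx through hERG after potassium depolarization seen as dye fluorescence rise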
KCNK3 block – human KCNK3 channel inhibition, primary screen; O14649; 340,000 compounds, 0.84% hits; CHO-KCNK3 thallium flux, FluxOR fluorescence; stronger effect = lower value; B-score at 10 µM; AID 602410;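 active = B-score under library mean minus 4 SD, starting fluorescence ratio at most library mean plus 5 SD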;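 note: more negative B-score means stronger inhibition of thallium flux through KCNK3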
KCNK9 inh conf – confirmation of human KCNK9 potassium channel inhibitors. shares compounds with KCNK9 block. HEK293 KCNK9 cells, FluxOR thallium flux fluorescence. inhibition, % at 10 µM. 4,900 compounds, 43% hits;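 active = thallium signal inhibited by more than 5 SD of the compound-free buffer control wells, on both duplicate plates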;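 note: 0% = assay buffer control wells without compound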
Kir2-1 spec – selectivity of KCNK9 modulators against mouse Kir2.1 | shares compounds with KCNK9 block | Kir2.1 cells, FluxOR thallium flux fluorescence | inhibition, % at 10 µM | 4,900 compounds, 4% hits;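 active = thallium signal drop more than 5 SD beyond the mean of the no-compound control wells, seen in both duplicate plates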;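 note: signal is fluorescence rise after thallium addition divided by baseline fluorescence; plate controls were assay buffer only for no effect and full block by chlorpromazine control for full effect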
KCNK9 uninduced – second counter-screen for KCNK9 modulators: effect in non-induced cells | shares compounds with KCNK9 block | non-induced KCNK9-HEK293, FluxOR thallium flux | inhibition, % at 10 µM | 4,900 compounds, 40% hits | AID 492997;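 active = thallium signal drop beyond 5 SD of the untreated control mean, on both duplicate plates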;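 note: plate controls were buffer only IC0 wells for no effect and SID17386958 at its maximal inhibitory level for full effect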
KCNK3 inh conf – confirmation of human KCNK3 two-pore domain potassium channel inhibitors | shares compounds with KCNK3 block | CHO-KCNK3 thallium flux, FluxOR fluorescence; 0% buffer, 100% carvedilol maximal block | ratio percent of control, % at 10 µM | 2,400 compounds, 99% hits;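 active = ratio percent of control, averaged over triplicates, above buffer control mean plus 5 SD, cut at about 64% in these data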;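 note: ratio is the fluorescence rise from min to max over baseline after thallium stimulus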
KCNK3 uninduced – KCNK3 inhibitor counter-screen hit in non-induced cells; AID 651747; shares compounds with KCNK3 block; non-induced KCNK3 parental cells, FluxOR thallium flux; stronger effect = lower value; thallium flux ratio (lower = more inhibition) at 10 µM; 2,400 compounds, 40% hits;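 active = thallium flux ratio, averaged over three wells, more than 5 SD below the buffer control mean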;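 note: host cells are CHO cells without KCNK3 induction; ratio is peak minus trough fluorescence over baseline then normalized to buffer controls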
The depositor's hits bear a star; i = inactive; · = no result given. In the library only some 4.1% were active in any assay of this set; here they are far more common.

SMILES | KCNQ1 pot | KCC2 mod | KCNQ1 inh | KCNK9 block | hERG rescue | KCNK3 block | KCNK9 inh conf | Kir2-1 spec | KCNK9 uninduced | KCNK3 inh conf | KCNK3 uninduced
Fc1ccc(C2CC(c3cccs3)=NN2c2ccccc2)cc1 (stereo not drawn) | i | 0.47 | i | -9.8* | -16 | -8.9* | 58%* | i | 38%* | 104* | 0.15*
CCc1cc2cccc(C)c2nc1SCC(=O)NC1CCCC1 | i | · | i | -9* | -5 | -11* | 52%* | i | 26%* | 104* | i
CCSc1n[nH]c2nc3c(c(=O)n12)C1(CCCC1)Cc1ccccc1-3 | i | -0.84 | i | i | -7 | i | · | · | · | · | ·
COC(=O)C(C)N(C(=O)c1ccc(C(=O)c2ccccc2)cc1)c1c(C)cccc1C (stereo not drawn) | i | · | i | -9* | -4 | -11* | 40%* | i | 34%* | 92* | i
O=c1c2nccnc2[nH]c(=S)n1Cc1ccccc1 | i | 0.93 | i | i | -13 | i | · | · | · | · | ·
CCCNC(=O)C1(CC2CC(c3ccccc3)=NO2)CCN(C(=O)C2CCCC2)CC1 (stereo not drawn) | · | · | · | · | · | i | · | · | · | · | ·
Cc1ccc(C(=O)NCc2ccccn2)cc1Cl | i | 0.53 | i | i | -17 | i | · | · | · | · | ·
CCOC(=O)C1CCN(C(=O)COc2cc(C)c(Br)cc2C)CC1 | i | -0.095 | i | i | -8 | -11* | i | i | i | 78* | i
COc1ccccc1/C=C/C=C(\C#N)C(=O)NC(C)c1ccccc1 (stereo not drawn) | i | · | i | i | -9 | i | i | i | i | · | ·
O=C(N/N=C/c1ccc(O)c(O)c1)NC12CC3CC(CC(C3)C1)C2 | i | · | i | i | -8 | i | · | · | · | · | ·
CN(c1ccccc1)c1ncnc2c1ncn2C | · | · | · | · | · | i | · | · | · | · | ·
CC12CN(C(=O)c3cccc([N+](=O)[O-])c3)C3(C#N)CC1CCC23C (stereo not drawn) | i | · | i | i | 0 | i | · | · | · | · | ·
COc1ccc(CCNS(=O)(=O)c2ccc(Br)s2)cc1 | i | · | i | -9.2* | -9 | -9.4* | 76%* | i | 34%* | 116* | i
CCCOC(=O)c1ccc(NC(=O)CN(C)Cc2cccs2)cc1 | i | · | i | -12* | -11 | -10* | 50%* | i | i | 94* | i
O=C(CN(C(=O)c1ccccc1Cl)C1CCCCC1)Nc1ccc(Cl)c([N+](=O)[O-])c1 | i | -1.4 | 8* | -11* | -15 | i | 36%* | i | 29%* | 98* | 0.16*
CCOc1c2ccc(C(=O)NCc3ccc(C(F)(F)F)cc3C(F)(F)F)cc2nn1C | i | 0.13 | i | i | -4 | i | · | · | · | · | ·
COc1ccccc1C(=O)Nc1cccc(NC(=O)c2ccccc2C)c1 | i | · | i | -9.1* | -15 | -12* | 54%* | i | 30%* | 84* | i
CC(C)CNC(=O)[C@@H]1CSC2c3ccccc3C(=O)N21 (stereo partly drawn) | i | · | i | i | -5 | i | · | · | · | · | ·
CC(C)c1nc(N2CCN(C(=O)c3ccccc3)CC2)c(C#N)c2c1COC(C)(C)C2 | i | 0.14 | i | i | -12 | i | i | i | i | · | ·
CCOC(=O)/C(=C\Nc1ccc(OC(F)(F)F)cc1)Sc1ncc(C(F)(F)F)cc1Cl | i | · | i | i | -9 | i | i | i | i | · | ·
O=C(O)C1C=Cc2ccccc2N1C(=O)c1ccccc1 (stereo not drawn) (tested in a mixture with another compound) | · | · | · | · | · | i | · | · | · | · | ·
COc1ccccc1NC(=O)C(C)OC(=O)CCSc1ccc(F)cc1 (stereo not drawn) | i | · | i | -16* | -9 | i | 62%* | i | 30%* | 120* | i
S=c1[nH]c(-c2ccccc2)cn1/N=C/c1ccncc1 | i | 1.8 | i | i | -12 | i | · | · | · | · | ·
Cc1ccsc1CN(C)CC(=O)Nc1ccc([N+](=O)[O-])cc1Cl | i | · | i | -21* | -11 | -9.5* | 64%* | i | 48%* | 135* | 0.13*
Cc1sc2nc(CN3CCN(c4ccc(O)cc4)CC3)[nH]c(=O)c2c1C | i | 0.045 | i | i | -4 | i | · | · | · | · | ·
SMILES | KCNQ1 pot | KCC2 mod | KCNQ1 inh | KCNK9 block | hERG rescue | KCNK3 block | KCNK9 inh conf | Kir2-1 spec | KCNK9 uninduced | KCNK3 inh conf | KCNK3 uninduced
CCOC(=O)c1ccc(NC(=O)c2cccc3c2C(=O)N(CC2CCCO2)C3)cc1 (stereo not drawn) | i | · | i | -8.6* | -20 | -9.3* | 64%* | i | i | 131* | 0.13*
CCOC(=O)/C(=N\Nc1ccc(Br)cc1)N1CC(C)OC(C)C1 (stereo not drawn) | i | -1.3 | i | -18* | -11 | i | 75%* | i | 44%* | · | ·
Cc1ccc(NC(=O)CN(Cc2ccco2)Cc2ccccc2O)cc1C | i | · | 6* | -15* | -13 | -12* | 72%* | i | 42%* | 134* | 0.15*
CCOC(=O)COc1c(OC)cc(Cl)cc1C1Nc2ccccc2C(=O)N1c1cccc(C)c1 (stereo not drawn) | i | -0.87 | i | -9.1* | -12 | -9.7* | 48%* | i | 38%* | 111* | i
COc1ccc(C2c3[nH]c4ccccc4c3CCN2Cc2cccn2-c2ncccn2)cc1C (stereo not drawn) | i | 0.29 | i | -18* | -20 | -13* | 54%* | i | 36%* | 131* | 0.14*
c1ccc(Oc2ccccn2)cc1 | · | · | · | · | · | i | · | · | · | · | ·
O=C(Nc1ccc2c(c1)OCCO2)c1cc2sccc2n1Cc1ccc(F)cc1 | i | -0.14 | i | -12* | -10 | -11* | 46%* | i | 30%* | 120* | 0.12*
Clc1ccc(-c2nc3cnccn3c2Nc2ccc3c(c2)OCO3)cc1 | i | -0.71 | i | -12* | -15 | -9.7* | 60%* | i | 24%* | 105* | i
Cc1ccc(/C=C2\SC(=O)N(CCNC(=O)C3CSC4(C)CCC(=O)N34)C2=O)cc1 (stereo not drawn) | i | · | i | i | -14 | i | · | · | · | · | ·
